Rows were chosen to be rich in hits. Some 3.5% of all compounds tested hit in one or more screens of this group.
MrgX1 agonist = agonists of human MrgX1 receptor, primary screen, HEK293 cells, Fluo-4 calcium flux. Mas-related G-protein coupled receptor member X1 (Homo sapiens), Q96LB2. Fluo-4 calcium fluorescence, agonist mode; active compounds read high. B-score at 10 µM. hit rate 0.44% among 310,000. AID 588627, 2011;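 active = calcium response B-score plate-corrected fluorescence ratio at least 3 library SD, with starting fluorescence B-score inside 5 SD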
Target sequence (Q96LB2 whole entry, looked up): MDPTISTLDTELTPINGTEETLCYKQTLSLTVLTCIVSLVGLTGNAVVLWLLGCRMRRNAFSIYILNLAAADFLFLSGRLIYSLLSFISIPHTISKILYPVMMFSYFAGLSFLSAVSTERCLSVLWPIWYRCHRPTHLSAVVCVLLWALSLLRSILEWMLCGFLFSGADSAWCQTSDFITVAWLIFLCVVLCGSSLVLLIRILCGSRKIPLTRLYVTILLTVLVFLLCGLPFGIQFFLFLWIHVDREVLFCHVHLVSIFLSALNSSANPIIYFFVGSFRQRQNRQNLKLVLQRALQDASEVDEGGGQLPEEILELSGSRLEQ
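Material – MrgX1-expressing HEK293 cells · Input – 15,000 cells seeded per well · Dosing – compound as first of three additions · Times – overnight seeding, then 1 h dark dye loading · Measured by – kinetic Fluo-4 NW fluorescence of intracellular calcium · Read-out – B-scored fluorescence response ratio · Benchmarks – positive and negative control wells on each plate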
RGS4 block = RGS4 inhibitors, primary screen, cell-based, HEK293 M3R inducible RGS4, calcium flux; hit rate 0.45% among 310,000; Fluo-4 calcium flux; active compounds read high; triggered by carbachol at its EC20; B-score at 10 µM;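 active = B-score, a plate-corrected calcium signal, over three deviations above library mean, with baseline fluorescence within five deviations of library mean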;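 also: RGS4 expression induced by doxycycline in cells with stable M3 receptor; B-score is computed from the integrated fluorescence ratio over baseline after carbachol; higher B-score means a larger calcium signal and so more RGS4 inhibition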
Target sequence (P49798 whole entry, looked up): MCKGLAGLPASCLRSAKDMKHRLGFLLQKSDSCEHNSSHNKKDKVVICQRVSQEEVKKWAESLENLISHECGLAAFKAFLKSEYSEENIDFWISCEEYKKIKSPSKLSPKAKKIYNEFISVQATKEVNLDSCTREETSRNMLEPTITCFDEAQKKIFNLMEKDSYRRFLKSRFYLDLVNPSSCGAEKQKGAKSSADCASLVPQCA
MrgX1 antag = antagonists of human MrgX1 receptor, primary screen, HEK293 cells, Fluo-4 calcium flux; BAM8-22 antagonism; active compounds read low; B-score at 10 µM; hit rate 1.3% among 310,000; AID 588676, 2011;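 active = calcium-response B-score plate-corrected more than 3 library SD below zero, starting fluorescence within 5 deviations, no agonist response on first addition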;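 also: peak minus trough fluorescence over baseline after final BAM8-22 challenge near maximal dose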
MrgX1 allo act = positive allosteric modulators of MrgX1, primary screen, HEK293 cells, Fluo-4 calcium flux. FDSS; active compounds read high. Mas-related G-protein coupled receptor member X1 (Homo sapiens), Q96LB2. hit rate 0.63% among 310,000. B-score at 10 µM;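 active = plate-corrected calcium response at least 3 library SD above typical, normal starting fluorescence, not activating the receptor alone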;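 also: compound read alongside a low EC10 to EC30 dose of BAM8-22 agonist; peak minus trough fluorescence over baseline measured at the second addition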
RGS4 act = RGS4 potentiators or activators, primary screen, cell-based, HEK293 M3R inducible RGS4, calcium flux | carbachol calcium flux Fluo4; active compounds read low | B-score at 10 µM | hit rate 0.92% among 310,000;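 active = B-score of the integrated calcium signal more than 4 SD below the library mean, with starting fluorescence not abnormally high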;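 also: negative B-score means reduced calcium response which marks RGS4 activation or potentiation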
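Detection: kinetic calcium fluorescence imaging with Fluo4-AM dye, 2 µM / Material: HEK293 cells with stable M3R and inducible RGS4 / Schedule: recording 10 s baseline at 1 Hz, 100 s post-agonist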
MrgX1 ant reconf = MrgX1 receptor antagonists, duplicate retest, confirmation, HEK293 cells, Fluo-4 calcium flux; shares compounds with MrgX1 antag; BAM8-22 calcium flux; active compounds read low; remaining BAM8-22 calcium response % of control (active compounds read low), % at 10 µM; hit rate 19% among 2,300; AID 602420, 2012;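 active = remaining agonist calcium response no higher than 100% minus 3 SD of agonist-only control wells, with starting fluorescence near control levels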;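 also: agonist BAM8-22 given at a near maximal EC90 to ECmax level; peak minus minimum fluorescence divided by baseline after agonist addition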
HEK293 Ca flux = nonspecific calcium signal in parental HEK293, confirmation, counter-screen for MrgX1 antagonist project, parental HEK293 cells, Fluo-4 calcium flux. fluorescence ratio F(max-min)/F0 at 10 µM. AID 624111, 2012. hit rate 2% among 4,000. Fluo-4 calcium fluorescence, FDSS. shares compounds with MrgX1 antag;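 active = duplicate-averaged calcium fluorescence ratio at least three times the standard deviation of buffer wells, a nonspecific response in parental cells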
HEK293 Ca counter = calcium response in parental HEK293 cells, primary screen, counter-screen for MrgX1 allosteric activator project, cell-based, Fluo-4 calcium flux, duplicate; Fluo-4 fluorescence ratio; active compounds read high; fluorescence ratio F(max-min)/F0 at 10 µM; shares compounds with MrgX1 antag; hit rate 0.4% among 4,000; AID 624114, 2012;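 active = calcium fluorescence ratio, averaged over duplicates, at least 3 SD of the buffer-well ratio, meaning a nonspecific response in receptor-free cells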;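 also: untransfected parental HEK293 lacking MrgX1 used as counterscreen for MrgX1 allosteric activators; fluorescence change taken during the second addition on a kinetic imager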
HEK293 Ca cntr2 = calcium response in parental HEK293 cells, primary screen, counter-screen for MrgX1 agonist project, cell-based, Fluo-4 calcium flux, duplicate, agonist mode. shares compounds with MrgX1 antag. Fluo-4 calcium fluorescence (FDSS); active compounds read high. fluorescence ratio F(max-min)/F0 at 10 µM. hit rate 8.7% among 4,000. AID 624115, 2012;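 active = calcium fluorescence ratio at least three times the spread of buffer wells, meaning a non-specific response in parental cells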
* marks the source's active call; other numbers are inactive results; i = inactive; . = no result given.

SMILES | MrgX1 agonist | RGS4 block | MrgX1 antag | MrgX1 allo act | RGS4 act | MrgX1 ant reconf | HEK293 Ca flux | HEK293 Ca counter | HEK293 Ca cntr2
Cc1cc(=O)[nH]c(SCCOc2ccc(OC(C)C)cc2)n1 | i | i | -6.72* | i | i | i | i | i | i
Cc1cc[n+](CC[n+]2ccc(C)cc2)cc1 | i | i | i | i | i | . | . | . | .
O=C(N/N=C/c1ccc([N+](=O)[O-])o1)C(=O)Nc1ccc(C(=O)O)cc1 | i | i | i | i | i | . | . | . | .
CN1CCN(CCC2Oc3cc([N+](=O)[O-])ccc3NC2=O)CC1 (stereo not given) | i | i | i | i | i | . | . | . | .
COc1ccc(OC)c2sc(NC(=O)c3ccc(Cl)s3)nc12 | i | i | -5.04* | i | i | i | i | i | i
Cc1ccc(N=Nc2c(N)n[nH]c2N)cc1 | i | i | i | i | i | . | . | . | .
O=C(Cc1cccs1)NCc1ccc2c(c1)OCO2 | i | i | -8* | i | i | i | i | i | i
COc1cccc(NC(=O)CN(C)C(=O)/C=C/c2ccc3ccccc3n2)c1 | i | i | i | i | i | . | . | . | .
O=C(c1nc2ccc(Cl)cn2c1CN1CCC(O)CC1)N1CCc2ccccc2C1 | i | i | -5.55* | i | i | i | i | i | i
O=C(NC1CCCCCCC1)c1ccc(Br)o1 | i | i | -4.68* | i | i | i | i | i | i
COc1ccccc1-n1cnnc1SCC(=O)c1cc(C)n(Cc2cccs2)c1C | i | i | i | i | i | . | . | . | .
NC(=O)CSc1nnc(Cc2ccc3c(c2)OCO3)n1C1CCCCC1 | i | i | -4.58* | i | i | i | i | i | 54.8*
S=c1[nH]nc(-c2ccncc2)n1/N=C/C=C/c1ccco1 | i | i | i | i | i | . | . | . | .
Cc1ccc(CNC(=O)Cc2ccc(-c3ccccc3)cc2)cc1 | i | i | i | i | i | . | . | . | .
O=C(Nc1cc(C(F)(F)F)ccc1N1CCOCC1)c1ccco1 | i | i | -4.54* | i | i | i | i | i | i
CC(C)=NOc1nc(NC(=O)NS(=O)(=O)c2ccccc2Cl)nc(N(C)C)n1 | i | i | i | i | i | . | . | . | .
CCCCOCCCNc1ncnc2c1[nH]c1ccccc12 | i | i | -13.9* | i | i | 26.2%* | i | i | i
Cc1cccc(C)c1NC(=O)NN=C1CCCCC1 | i | i | i | i | i | . | . | . | .
CC1(C)CC(=O)C=C(NCCO)C1 | i | i | -4.73* | i | i | i | i | i | i
Cn1c(=O)cc(C(=O)N/N=C/c2ccc(F)cc2)[nH]c1=O | i | i | i | i | i | . | . | . | .
CCN(CC)S(=O)(=O)c1cccc(NC(=O)Nc2cccc(C(F)(F)F)c2)c1 | i | i | -5.17* | i | i | 53.4%* | i | i | i
C=CCSc1nc(N)c(C(=O)Nc2ccccc2OC)cc1C(=O)Nc1ccccc1 | i | i | -5.88* | i | i | 78.5%* | i | i | i
Cc1ccc(S(=O)(=O)c2c(C)cc(C)[nH]c2=O)cc1 | i | i | i | i | i | . | . | . | .
Cc1ccccc1-c1nc2ccc(Cl)cc2c(=O)n1O | i | i | i | i | i | . | . | . | .
Brc1ccc(CNc2ccc3ncccc3c2)cc1 | i | i | i | i | i | . | . | . | .
SMILES | MrgX1 agonist | RGS4 block | MrgX1 antag | MrgX1 allo act | RGS4 act | MrgX1 ant reconf | HEK293 Ca flux | HEK293 Ca counter | HEK293 Ca cntr2
Cc1ccc(S(=O)(=O)NCCC2=CCCCC2)cc1C(N)=O | i | i | i | i | i | . | . | . | .
C=CCn1c(N)nc2ccccc21 | i | i | -4.61* | i | i | i | i | i | i
COc1ccc(S(=O)(=O)N(C)C)cc1NC(=O)CSc1nncs1 | i | i | i | i | i | . | . | . | .
Cc1cc(Oc2ccccc2)nc(-c2ccccc2)n1 | i | i | -4.52* | i | i | i | i | i | i
CCOc1ccc(C(=O)N2CCN(c3ccccn3)CC2)cc1OCC | i | i | -4.81* | i | i | i | i | i | 67.7*
CCOC(=O)N1CCC(N2CCN(c3cc(C)ccc3C)CC2)CC1 | i | i | -8.8* | i | i | i | i | i | i
COC(=O)C1=C(C)OC(N)=C(C#N)C1c1cc2cccc(C)c2nc1Cl (stereo not given) | i | i | i | i | i | . | . | . | .
N#CCSc1nnc(C2CCCCC2)n1Cc1ccccc1 | i | i | -7.1* | i | i | i | i | i | i
COc1ccc(NS(=O)(=O)c2ccc(C(=O)N3CCN(Cc4ccccc4)CC3)cc2)cc1 | i | i | -5.86* | i | i | i | i | i | i
CC(=O)N1CCN(c2ccc(NC(=O)COc3ccc(Cl)cc3Cl)cc2)CC1 | i | i | -7* | i | i | 84.6%* | i | i | i
CCOC(=O)c1cnn(-c2ccccc2)c1N | i | i | -4.72* | i | i | i | i | i | i
COc1ccc(S(=O)(=O)N2CCC3(CC2)OCCN3S(=O)(=O)c2ccc(C)cc2)cc1OC | i | i | -6.63* | i | i | i | i | i | i
COc1ccc(C(=O)N2CCN(C3CCCCC3)CC2)cc1OC | i | i | i | i | i | . | . | . | .
